The source made the active and inactive calls. No cut-off for these calls is given here.

Test [1] concerns the target T1, DNA topoisomerase 2-beta (Homo sapiens, UniProt Q02880). As to the kind of experiment: Inhibition of human topoisomerase IIB-mediated DNA fragmentation.
Test [2] can be described thus: (§1) Growth inhibition of human HNO 97 cells at 100 ug/ml measured after 48 hrs by SRB assay relative to control. Type of test: functional, HNO 97 cell line. As to conditions: HNO 97, 48 h, pooled result: one value given for 15 cell lines, strains, targets or settings, read-out: GI. Summed up: (§2)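 SRB screen on fifteen human cancer lines. Cells seeded at 3×10^3 per well and left 24 h to attach. A single concentration of 100 µg/mL was tested in triplicate wells for 48 h, with 1% v/v DMSO as vehicle control. Cells fixed in 20% TCA, stained with 0.4% SRB and read at 570 nm. Survival fraction = OD treated/OD control.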

The target in test [3] is T1, DNA topoisomerase 2-beta. The experiment in a line: Inhibition of human topoisomerase IIB by sandwich ELISA. (In general: ELISA stands for enzyme-linked immunosorbent assay.)
In the next test the test system is PC-3. As to the kind of experiment: Growth inhibition of human PC-3 cells at 100 ug/ml measured after 48 hrs by SRB assay relative to control. Type of test: functional. As to conditions: dose 100.0 µg/ml, pooled result: one value given for 15 cell lines, strains, targets or settings. Summed up: as §2
A further test relates to A549. The experiment in a line: Growth inhibition of human A549 cells at 100 ug/ml measured after 48 hrs by SRB assay relative to control. The test is classed as functional. As to conditions: dose 100.0 µg/ml, pooled result: one value given for 15 cell lines, strains, targets or settings. Summed up:
as §2
Background: In SRB staining, fixed cells bind dye roughly in proportion to their protein.

The subject of another test is HCT-116. As to the kind of experiment: Growth inhibition of human HCT-116 cells at 100 ug/ml measured after 48 hrs by SRB assay relative to control. The test is classed as functional. The note with it: dose 100.0 µg/ml, pooled result: one value given for 15 cell lines, strains, targets or settings. The method, boiled down:
as §2

Another test has as its target Tubulin (Homo sapiens) (UniProt P68371+Q9H4B7+P0DPH7+P68366+Q13509+Q71U36+P04350+Q3ZCM7+P07437+P68363+Q9BQE3+Q6PEY2+Q13885+Q9BVA1+Q9BUF5). The experiment in a line: (§3) Inhibition of [3H]-colchicine binding to biotinylated-tubulin (unknown origin) measured after 45 mins by scintillation counting analysis. The test is classed as protein-complex assay. Summed up: (§4)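 Scintillation proximity assay run at 37 °C. Incubated 45 min at 37 °C, then the plate was read and percent inhibition calculated from raw counts.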

A further test concerns MCF7. As to the kind of experiment: Growth inhibition of human MCF7 cells at 100 ug/ml measured after 48 hrs by SRB assay relative to control. Type of test: functional. The note with it: dose 100.0 µg/ml, pooled result: one value given for 15 cell lines, strains, targets or settings. The method, boiled down: as §2
The subject of a further test is HN. The experiment in a line: Growth inhibition of human HN cells at 100 ug/ml measured after 48 hrs by SRB assay relative to control. Type of test: functional. The note with it: dose 100.0 µg/ml, pooled result: one value given for 15 cell lines, strains, targets or settings. The method, boiled down:
as §2

For the next test, the system named is A-431. The experiment in a line: Growth inhibition of human A-431 cells at 100 ug/ml measured after 48 hrs by SRB assay relative to control. Type of test: functional. The note with it: dose 100.0 µg/ml, pooled result: one value given for 15 cell lines, strains, targets or settings. The method, boiled down:
as §2

The next test deals with HNO 97 cell line. The description is as §1. The test is classed as functional. As to conditions: dose 100.0 µg/ml, pooled result: one value given for 15 cell lines, strains, targets or settings. The method, boiled down:
as §2

The subject of the next test is HEp-2. The experiment in a line: Growth inhibition of human HEp-2 cells at 100 ug/ml measured after 48 hrs by SRB assay relative to control. As to conditions: dose 100.0 µg/ml, pooled result: one value given for 15 cell lines, strains, targets or settings. The test is classed as functional. Summed up: as §2
A further test relates to Caco-2. As to the kind of experiment: Growth inhibition of human Caco-2 cells at 100 ug/ml measured after 48 hrs by SRB assay relative to control. The note with it: dose 100.0 µg/ml, pooled result: one value given for 15 cell lines, strains, targets or settings. The test is classed as functional. Summed up:
as §2

The subject of the next test is HepG2. The experiment in a line: Growth inhibition of human HepG2 cells at 100 ug/ml measured after 48 hrs by SRB assay relative to control. The test is classed as functional. The note with it: dose 100.0 µg/ml, pooled result: one value given for 15 cell lines, strains, targets or settings. Summed up:
as §2

Another test has as its system HeLa. The experiment in a line: Growth inhibition of human HeLa cells at 100 ug/ml measured after 48 hrs by SRB assay relative to control. Type of test: functional. As to conditions: dose 100.0 µg/ml, pooled result: one value given for 15 cell lines, strains, targets or settings. The method, boiled down:
as §2

Another test relates to FaDu. The experiment in a line: Growth inhibition of human FaDu cells at 100 ug/ml measured after 48 hrs by SRB assay relative to control. As to conditions: dose 100.0 µg/ml, pooled result: one value given for 15 cell lines, strains, targets or settings. The test is classed as functional. The method, boiled down: as §2
For the next test, the system named is A-375. As to the kind of experiment: Growth inhibition of human A-375 cells at 100 ug/ml measured after 48 hrs by SRB assay relative to control. The test is classed as functional. The note with it: dose 100.0 µg/ml, pooled result: one value given for 15 cell lines, strains, targets or settings. The method, boiled down:
as §2

For another test, the system named is NCI-H1299. As to the kind of experiment: Growth inhibition of human NCI-H1299 cells at 100 ug/ml measured after 48 hrs by SRB assay relative to control. Type of test: functional. As to conditions: dose 100.0 µg/ml, pooled result: one value given for 15 cell lines, strains, targets or settings. The method, boiled down:
as §2

Another test deals with MDA-MB-468. As to the kind of experiment: Growth inhibition of human MDA-MB-468 cells at 100 ug/ml measured after 48 hrs by SRB assay relative to control. The test is classed as functional. As to conditions: dose 100.0 µg/ml, pooled result: one value given for 15 cell lines, strains, targets or settings. Summed up: as §2
The next test concerns the target Tubulin. The test is described as §3. The test is classed as protein-complex assay, Homo sapiens. Summed up:
as §4

T1 sequence (Q02880 whole entry, the tested form may be a part): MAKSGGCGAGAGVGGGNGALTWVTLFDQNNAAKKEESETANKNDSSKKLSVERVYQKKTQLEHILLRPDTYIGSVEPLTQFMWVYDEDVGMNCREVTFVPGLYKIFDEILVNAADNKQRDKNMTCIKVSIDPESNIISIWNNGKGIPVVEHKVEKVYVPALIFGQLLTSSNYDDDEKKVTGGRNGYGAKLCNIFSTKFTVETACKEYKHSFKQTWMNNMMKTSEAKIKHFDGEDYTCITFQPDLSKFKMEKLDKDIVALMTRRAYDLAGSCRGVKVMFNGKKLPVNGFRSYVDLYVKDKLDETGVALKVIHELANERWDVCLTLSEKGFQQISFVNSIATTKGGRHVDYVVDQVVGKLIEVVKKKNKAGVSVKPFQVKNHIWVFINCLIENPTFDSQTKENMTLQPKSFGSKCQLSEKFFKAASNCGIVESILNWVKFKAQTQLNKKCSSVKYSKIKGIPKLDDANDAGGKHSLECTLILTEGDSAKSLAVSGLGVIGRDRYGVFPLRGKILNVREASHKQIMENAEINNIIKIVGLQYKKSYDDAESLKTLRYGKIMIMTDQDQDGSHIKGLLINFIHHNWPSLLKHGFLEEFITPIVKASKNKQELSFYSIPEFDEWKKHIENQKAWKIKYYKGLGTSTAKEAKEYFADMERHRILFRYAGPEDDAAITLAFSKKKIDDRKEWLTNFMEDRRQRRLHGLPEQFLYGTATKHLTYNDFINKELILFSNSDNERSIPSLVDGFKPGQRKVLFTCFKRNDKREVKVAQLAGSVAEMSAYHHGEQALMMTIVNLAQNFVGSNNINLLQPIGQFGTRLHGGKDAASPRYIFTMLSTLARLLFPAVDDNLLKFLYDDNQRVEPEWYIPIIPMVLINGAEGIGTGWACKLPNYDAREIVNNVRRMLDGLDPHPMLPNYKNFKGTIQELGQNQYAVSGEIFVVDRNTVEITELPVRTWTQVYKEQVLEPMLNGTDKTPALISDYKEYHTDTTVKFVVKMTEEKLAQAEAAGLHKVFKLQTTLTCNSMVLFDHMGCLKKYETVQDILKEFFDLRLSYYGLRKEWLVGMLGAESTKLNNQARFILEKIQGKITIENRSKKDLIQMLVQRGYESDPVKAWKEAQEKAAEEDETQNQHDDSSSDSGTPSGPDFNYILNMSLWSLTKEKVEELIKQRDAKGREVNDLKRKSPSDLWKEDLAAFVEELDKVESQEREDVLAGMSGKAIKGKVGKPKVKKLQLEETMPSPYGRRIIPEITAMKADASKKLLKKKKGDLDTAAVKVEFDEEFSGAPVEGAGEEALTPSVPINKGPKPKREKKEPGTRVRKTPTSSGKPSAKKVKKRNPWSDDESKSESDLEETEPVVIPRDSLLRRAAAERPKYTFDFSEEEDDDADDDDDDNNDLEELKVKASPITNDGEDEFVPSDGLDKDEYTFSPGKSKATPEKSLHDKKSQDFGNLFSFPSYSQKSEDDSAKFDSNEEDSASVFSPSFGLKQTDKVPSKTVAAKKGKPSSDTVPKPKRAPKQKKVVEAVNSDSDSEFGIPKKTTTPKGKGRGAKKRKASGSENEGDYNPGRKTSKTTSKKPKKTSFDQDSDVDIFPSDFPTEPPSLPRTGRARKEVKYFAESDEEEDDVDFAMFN

`COc1cccc2c1C(=O)c1c(O)c3c(c(O)c1C2=O)C[C@@](O)(C(=O)CO)C[C@@H]3O[C@H]1C[C@H](N)[C@H](O)[C@H](C)O1` [DOXORUBICIN]: the inhibition entry on DNA topoisomerase 2-beta [1] is “Active”. Further, the inhibition of growth at 100 µg/mL in test [2] came out at 70.2%. This compound showed an IC50 against DNA topoisomerase 2-beta [3] of 12.7 µM.

As to `O=C1c2c(Br)c(Br)c(Br)c(Br)c2C(=O)N1c1nnn[nH]1`, the “growth inhibition (GI)” value with PC-3, in the test on A549, in the test with HCT-116, in the test on MCF7, in the test with HN and in the test with A-431 was “Active” in each case. Further, the “growth inhibition (GI)” value with HNO 97 cell line, in the test with HEp-2, with Caco-2, in the test with HepG2, in the test on HeLa and in the test with FaDu was “Active” each time. Moreover, the “growth inhibition (GI)” value in the test on A-375, in the test with NCI-H1299 and in the test on MDA-MB-468 was “Active” throughout. Further, the inhibition entry on DNA topoisomerase 2-beta [1], at Tubulin (Homo sapiens) and on DNA topoisomerase 2-beta [3] was “Active” in each case.

With `CC(=O)n1c(-c2ccc(N3C(=O)c4c(Br)c(Br)c(Br)c(Br)c4C3=O)cc2)nc2ccccc21`, the “growth inhibition (GI)” value in the test with PC-3, in the test on A549, in the test with HCT-116, in the test with MCF7, in the test on HN and in the test on A-431 was “Active” throughout. Also, the “growth inhibition (GI)” value with HNO 97 cell line, in the test with HEp-2, in the test on Caco-2, with HepG2, in the test with HeLa and in the test on FaDu was “Active” throughout. Besides, the “growth inhibition (GI)” value in the test on A-375, in the test on NCI-H1299 and in the test on MDA-MB-468 was “Active” each time. Besides, the inhibition entry at DNA topoisomerase 2-beta [1] and on DNA topoisomerase 2-beta [3] was “Active” in each case. This compound also gave an IC50 on Tubulin of 6.94 µM.

As for `O=C(O)[C@H](Cc1c[nH]c2ccccc12)N1C(=O)c2c(Br)c(Br)c(Br)c(Br)c2C1=O`, the inhibition result at DNA topoisomerase 2-beta [1] was “Active”. In addition, the inhibition of growth at 100 µg/mL in test [2] stood at 75.1%. Moreover, on DNA topoisomerase 2-beta [3], the inhibition result was “Active; Weak Inhibition Observed”.

Consider `COc1cc([C@@H]2c3cc4c(cc3[C@@H](O[C@@H]3O[C@@H]5CO[C@@H](C)O[C@H]5[C@H](O)[C@H]3O)[C@H]3COC(=O)[C@H]23)OCO4)cc(OC)c1O`, for which the inhibition result at DNA topoisomerase 2-beta [1] is “Active”.

Take `O=C1c2c(Br)c(Br)c(Br)c(Br)c2C(=O)N1c1nnc[nH]1`: the “growth inhibition (GI)” value in the test with PC-3, in the test on A549, in the test on HCT-116, in the test with MCF7, in the test on HN and with A-431 was “Active” each time. In addition, the “growth inhibition (GI)” value in the test on HNO 97 cell line, with HEp-2, with Caco-2, in the test on HepG2, in the test with HeLa and with FaDu was “Active” in each case. The “growth inhibition (GI)” value in the test with A-375, in the test with NCI-H1299 and in the test on MDA-MB-468 was “Active” in each case. Further, the inhibition result on DNA topoisomerase 2-beta [1] and on DNA topoisomerase 2-beta [3] was “Active” in each case. In addition, at Tubulin (Homo sapiens), the inhibition result was “Active; Weak Inhibition Observed”.

Consider `O=C1CCC(N2C(=O)c3c(Br)c(Br)c(Br)c(Br)c3C2=O)C(=O)O1` (stereo unspecified), for which the “growth inhibition (GI)” value in the test with PC-3, with A549, with HCT-116, in the test on MCF7, with HN and with A-431 was “Active; Weak Inhibition Observed” in each case. Further, the “growth inhibition (GI)” value with HNO 97 cell line, in the test with HEp-2, with Caco-2, with HepG2, in the test on HeLa and in the test on FaDu was “Active; Weak Inhibition Observed” throughout. For the same compound, the “growth inhibition (GI)” value in the test on A-375, in the test on NCI-H1299 and with MDA-MB-468 was “Active; Weak Inhibition Observed” each time.

One may read the IC50 as the concentration needed to halve the response being measured. A high value points to lower potency.

Source of the values: ChEMBL document CHEMBL6177935, “Design and synthesis of novel multi-target tetrabromophthalimides as CBS and Topo-II inhibitors and DNA intercalators” (RSC Med Chem, 2024).
